Values after ≈ are worked out from the molar mass of the structure shown.
Columns and labels:
[1] = Protein binding in human plasma at 10 uM after 6 hrs by LC-MS/MS method; type: ADME, cell-free; conditions: read-out: PPB (converted)
[2] = Intrinsic clearance in human liver microsomes at 1 uM after 5 to 40 mins by LC-MS/MS method; type: ADME; conditions: read-out: CLH
[3] = Intrinsic clearance in rat hepatocytes assessed per 10^6 cells at 1 uM after 10 to 90 mins by LC-MS/MS method; type: ADME, cell-based, Hepatocyte
[4] = Protein binding in rat plasma at 10 uM after 6 hrs by LC-MS/MS method; type: ADME, cell-free; conditions: read-out: PPB (converted)
[5] = Apparent permeability across apical to basolateral side in human Caco2 cells at 10 uM after 1 hr by LC-MS method; conditions: Caco-2
[6] = Apparent permeability across basolateral to apical side in human Caco2 cells at 10 uM after 1 hr by LC-MS method; conditions: Caco-2
[7] = Intrinsic clearance in dog hepatocytes assessed per 10^6 cells at 1 uM after 10 to 90 mins by LC-MS/MS method; type: ADME, cell-based, Canis lupus familiaris, Hepatocyte
[8] = Protein binding in dog plasma at 10 uM after 6 hrs by LC-MS/MS method; type: ADME, cell-free, Canis lupus familiaris; conditions: read-out: PPB (converted)
[9] = Clearance in Han Wistar rat at 1 mg/kg, iv and 3 mg/kg, po; type: ADME, organism-based; conditions: in vivo
Summary of the method: (§1)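 Han Wistar rat PK with 1 mg/kg iv and 3 mg/kg po doses, both in pH3 buffer. Clearance is given in ml/min/kg, Vss in L/kg and t1/2 in h.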

[10] = Volume of distribution at steady state in Han Wistar rat at 1 mg/kg, iv and 3 mg/kg, po; type: ADME, organism-based; conditions: in vivo, read-out: Vdss; summary of the method: as §1
[11] = Half life in Han Wistar rat at 1 mg/kg, iv and 3 mg/kg, po; type: ADME, organism-based; conditions: in vivo; summary of the method: as §1
[12] = Oral bioavailability in Han Wistar rat at 3 mg/kg; type: ADME, organism-based; conditions: in vivo; summary of the method: as §1
[13] = Clearance in Beagle dog at 1 mg/kg, iv and 2 mg/kg, po; type: ADME, organism-based, Canis lupus familiaris; conditions: in vivo
[14] = Volume of distribution at steady state in Beagle dog at 1 mg/kg, iv and 2 mg/kg, po; type: ADME, organism-based, Canis lupus familiaris; conditions: in vivo, read-out: Vdss
[15] = Oral bioavailability in Beagle dog at 2 mg/kg; type: ADME, organism-based, Canis lupus familiaris; conditions: in vivo
Dipeptidyl peptidase 1 [16] = biological target: Dipeptidyl peptidase 1 (Canis lupus familiaris, UniProt O97578); assay: Inhibition of dog DPP1 using Gly-Arg-AMC as substrate preincubated for 30 mins followed by substrate addition by fluorometric assay
Dipeptidyl peptidase 1 (Canis lupus familiaris, UniProt O97578), sequence (O97578 1-109 limits assumed): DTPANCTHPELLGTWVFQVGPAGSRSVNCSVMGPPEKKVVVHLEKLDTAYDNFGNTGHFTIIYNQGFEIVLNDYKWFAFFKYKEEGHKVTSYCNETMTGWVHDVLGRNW
Dipeptidyl peptidase 1 (Canis lupus familiaris, UniProt O97578), sequence (O97578 200-366 limits assumed): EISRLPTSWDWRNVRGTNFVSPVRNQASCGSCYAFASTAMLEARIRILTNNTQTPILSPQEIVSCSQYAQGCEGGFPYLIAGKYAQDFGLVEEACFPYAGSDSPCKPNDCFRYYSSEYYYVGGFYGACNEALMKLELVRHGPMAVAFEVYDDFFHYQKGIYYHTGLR
Dipeptidyl peptidase 1 (Canis lupus familiaris, UniProt O97578), sequence (O97578 367-435 limits assumed): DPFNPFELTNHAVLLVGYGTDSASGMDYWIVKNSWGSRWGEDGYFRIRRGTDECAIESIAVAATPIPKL
Summary of the method: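 Recombinant dog DPP1 enzyme, run under the same conditions as the human isolated-enzyme assay in a piperazine-based buffer. Compound and enzyme pre-incubated 30 min at rt. Fluorescent dipeptide substrate Gly-Arg-AMC then added and fluorescence read. pIC50 obtained by curve fitting.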

[17] = Inhibition of rabbit DPP1 expressed in CHO cells using Gly-Arg-AMC as substrate preincubated for 30 mins followed by substrate addition by fluorometric assay; type: cell-based, Oryctolagus cuniculus
Procathepsin L = Procathepsin L (Homo sapiens, UniProt P07711); assay: Inhibition of human recombinant cathepsin L
Procathepsin L, sequence (P07711 whole entry): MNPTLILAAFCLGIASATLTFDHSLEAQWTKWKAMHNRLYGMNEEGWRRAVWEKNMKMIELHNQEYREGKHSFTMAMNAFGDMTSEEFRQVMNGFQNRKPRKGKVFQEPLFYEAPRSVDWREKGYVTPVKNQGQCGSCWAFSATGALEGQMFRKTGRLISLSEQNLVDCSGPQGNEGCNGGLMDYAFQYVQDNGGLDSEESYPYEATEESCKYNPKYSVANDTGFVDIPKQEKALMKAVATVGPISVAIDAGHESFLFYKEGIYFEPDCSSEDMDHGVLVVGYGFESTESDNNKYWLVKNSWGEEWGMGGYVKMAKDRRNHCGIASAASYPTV

Cathepsin B = Cathepsin B (Homo sapiens, UniProt P07858); assay: Inhibition of human recombinant cathepsin B
Cathepsin D = Cathepsin D (Homo sapiens, UniProt P07339); assay: Inhibition of human recombinant cathepsin D
Cathepsin D, sequence (P07339 65-162 limits assumed): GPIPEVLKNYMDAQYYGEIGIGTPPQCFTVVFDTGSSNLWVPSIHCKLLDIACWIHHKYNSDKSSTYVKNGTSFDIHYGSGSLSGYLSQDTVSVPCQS
Cathepsin D, sequence (P07339 169-412 limits assumed): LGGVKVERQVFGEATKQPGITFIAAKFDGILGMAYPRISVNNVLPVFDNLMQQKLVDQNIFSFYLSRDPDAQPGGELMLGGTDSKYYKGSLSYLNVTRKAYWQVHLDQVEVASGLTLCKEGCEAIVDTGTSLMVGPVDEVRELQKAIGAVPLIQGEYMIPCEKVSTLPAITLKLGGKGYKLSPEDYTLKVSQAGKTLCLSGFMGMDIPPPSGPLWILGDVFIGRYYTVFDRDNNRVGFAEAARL

Cathepsin E = biological target: T1, Cathepsin E (Homo sapiens, UniProt P14091); assay: Inhibition of human recombinant cathepsin E
T1 sequence (P14091 whole entry): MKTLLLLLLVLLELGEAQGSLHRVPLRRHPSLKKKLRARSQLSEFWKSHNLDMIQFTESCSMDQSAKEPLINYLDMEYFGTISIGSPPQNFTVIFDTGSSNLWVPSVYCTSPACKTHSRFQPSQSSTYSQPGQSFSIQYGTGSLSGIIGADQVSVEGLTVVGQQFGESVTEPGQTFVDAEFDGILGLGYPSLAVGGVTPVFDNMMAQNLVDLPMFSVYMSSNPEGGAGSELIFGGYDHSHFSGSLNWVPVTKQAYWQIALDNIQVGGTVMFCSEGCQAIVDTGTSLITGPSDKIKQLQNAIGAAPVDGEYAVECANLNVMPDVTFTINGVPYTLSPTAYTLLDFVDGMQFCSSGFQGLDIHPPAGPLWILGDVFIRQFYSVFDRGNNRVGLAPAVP

Pro-cathepsin H = biological target: T2, Pro-cathepsin H (Homo sapiens, UniProt P09668); assay: Inhibition of human recombinant cathepsin H
T2 sequence (P09668 whole entry): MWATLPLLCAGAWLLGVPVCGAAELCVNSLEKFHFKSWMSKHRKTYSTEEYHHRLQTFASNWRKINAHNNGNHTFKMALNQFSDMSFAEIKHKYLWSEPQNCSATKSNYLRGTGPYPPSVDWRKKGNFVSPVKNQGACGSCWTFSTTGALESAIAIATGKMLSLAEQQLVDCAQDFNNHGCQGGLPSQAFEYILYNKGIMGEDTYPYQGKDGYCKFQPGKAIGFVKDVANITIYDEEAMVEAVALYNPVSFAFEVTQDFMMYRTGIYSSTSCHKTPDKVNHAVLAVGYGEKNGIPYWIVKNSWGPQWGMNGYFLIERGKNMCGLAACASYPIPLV

Cathepsin G = biological target: T3, Cathepsin G (Homo sapiens, UniProt P08311); assay: Inhibition of human recombinant cathepsin G
T3 sequence (P08311 whole entry): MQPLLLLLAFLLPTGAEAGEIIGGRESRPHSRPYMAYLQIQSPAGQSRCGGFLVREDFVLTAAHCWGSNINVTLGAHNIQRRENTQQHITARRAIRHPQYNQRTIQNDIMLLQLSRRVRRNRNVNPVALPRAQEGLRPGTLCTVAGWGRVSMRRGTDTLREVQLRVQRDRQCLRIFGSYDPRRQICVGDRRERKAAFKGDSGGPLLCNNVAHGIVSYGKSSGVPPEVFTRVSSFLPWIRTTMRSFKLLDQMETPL

Rattus norvegicus = assay: In vivo inhibition of DPP1 in po dosed naive rat assessed as inactivation of neutrophil elastase in bone marrow cell lysates administered as bid for 8 days; type: functional, organism-based
[18] = Intrinsic clearance in human liver microsomes at 1 uM after 5 to 30 mins by LC-MS/MS method; type: ADME; conditions: read-out: CLH
Summary of the method: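 Human liver microsome stability, with intrinsic clearance given in µL/min/mg.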

[19] = Apparent permeability across apical to basolateral side in human Caco2 cells at 10 uM after 2 hrs by LC-MS/MS method; type: ADME, cell-based; conditions: Caco-2
Summary of the method: (§2)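 Caco-2 bidirectional permeability run as P_app, given in cm/s x 10^-6.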

[20] = Apparent permeability across basolateral to apical side in human Caco2 cells at 10 uM after 2 hrs by LC-MS/MS method; type: ADME, cell-based; conditions: Caco-2; summary of the method: as §2
[21] = Half life in Sprague-Dawley rat at 1 mg/kg, iv or 3 mg/kg, po; type: ADME, organism-based; conditions: in vivo
[22] = Oral bioavailability in Sprague-Dawley rat at 3 mg/kg; type: ADME, organism-based; conditions: in vivo
[23] = biological target: Voltage-gated inwardly rectifying potassium channel KCNH2 (Homo sapiens, UniProt Q12809)
Voltage-gated inwardly rectifying potassium channel KCNH2, sequence (Q12809 whole entry): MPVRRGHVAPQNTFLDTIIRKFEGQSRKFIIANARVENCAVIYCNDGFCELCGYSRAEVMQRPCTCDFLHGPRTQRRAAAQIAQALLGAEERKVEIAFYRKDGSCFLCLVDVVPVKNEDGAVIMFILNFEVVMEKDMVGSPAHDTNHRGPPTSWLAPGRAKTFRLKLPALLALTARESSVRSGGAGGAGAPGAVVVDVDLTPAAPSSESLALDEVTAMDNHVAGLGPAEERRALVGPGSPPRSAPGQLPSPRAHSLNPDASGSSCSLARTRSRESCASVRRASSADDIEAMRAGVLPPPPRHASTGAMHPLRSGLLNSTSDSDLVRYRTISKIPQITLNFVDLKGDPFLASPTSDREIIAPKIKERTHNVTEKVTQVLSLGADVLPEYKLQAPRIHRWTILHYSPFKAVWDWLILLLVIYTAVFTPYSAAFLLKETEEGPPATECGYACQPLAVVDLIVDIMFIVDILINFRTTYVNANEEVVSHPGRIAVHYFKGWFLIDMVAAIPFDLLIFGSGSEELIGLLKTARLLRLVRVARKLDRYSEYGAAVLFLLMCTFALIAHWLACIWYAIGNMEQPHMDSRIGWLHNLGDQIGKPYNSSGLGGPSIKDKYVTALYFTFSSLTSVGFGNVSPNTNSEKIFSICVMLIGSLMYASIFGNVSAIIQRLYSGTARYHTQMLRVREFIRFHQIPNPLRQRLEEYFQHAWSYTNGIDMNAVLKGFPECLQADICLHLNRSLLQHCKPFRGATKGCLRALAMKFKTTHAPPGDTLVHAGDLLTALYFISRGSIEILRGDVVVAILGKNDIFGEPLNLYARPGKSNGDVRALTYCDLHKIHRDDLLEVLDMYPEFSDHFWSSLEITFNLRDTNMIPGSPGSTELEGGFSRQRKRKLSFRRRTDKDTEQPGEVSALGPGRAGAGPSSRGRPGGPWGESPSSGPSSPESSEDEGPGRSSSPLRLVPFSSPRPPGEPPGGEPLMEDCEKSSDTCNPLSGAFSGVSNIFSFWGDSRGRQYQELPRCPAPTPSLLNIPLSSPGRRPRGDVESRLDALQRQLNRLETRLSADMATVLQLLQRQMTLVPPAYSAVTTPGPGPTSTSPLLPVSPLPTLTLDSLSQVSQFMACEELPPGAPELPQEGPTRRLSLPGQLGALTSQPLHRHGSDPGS

Dipeptidyl peptidase 1 [24] = biological target: Dipeptidyl peptidase 1 (Homo sapiens, UniProt P53634)
Dipeptidyl peptidase 1 (Homo sapiens, UniProt P53634), sequence (P53634 25-134 limits assumed): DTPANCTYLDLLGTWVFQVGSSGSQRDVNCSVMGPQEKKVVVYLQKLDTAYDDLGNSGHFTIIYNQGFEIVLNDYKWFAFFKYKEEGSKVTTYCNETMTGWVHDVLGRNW
Dipeptidyl peptidase 1 (Homo sapiens, UniProt P53634), sequence (P53634 231-394 limits assumed): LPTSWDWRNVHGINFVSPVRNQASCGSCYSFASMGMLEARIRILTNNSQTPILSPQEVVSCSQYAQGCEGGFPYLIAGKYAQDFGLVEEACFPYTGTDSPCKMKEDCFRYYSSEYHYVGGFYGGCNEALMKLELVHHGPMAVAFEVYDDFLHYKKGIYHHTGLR
Dipeptidyl peptidase 1 (Homo sapiens, UniProt P53634), sequence (P53634 395-463 limits assumed): as the sequence (O97578 367-435 limits assumed) above, with S37T, R38G, D42N counted along it

physchem = conditions: phosphate buffered saline, pH 7.4

Work on `Cn1c(=O)oc2ccc(-c3ccc(C[C@@H](C#N)NC(=O)[C@@H]4CNCCCO4)cc3)cc21` [BRENSOCATIB] yielded a fraction unbound at 6 h, 10 µM [1] of 0.13, a microsomal CLint at 1 µM [2] of under 14 µL/min/mg and a CLH [3] of under 3.5 µL/min/10^6 cells. The fraction unbound at 6 h, 10 µM [4] was 0.06, the Papp A→B at 1 h, 10 µM [5] was 9.2 ×10⁻⁶ cm/s and the Papp B→A at 1 h, 10 µM [6] was 58 ×10⁻⁶ cm/s. The CLH [7] was under 3.5 µL/min/10^6 cells, the fraction unbound at 6 h, 10 µM [8] was 0.3 and the clearance [9] was 7 mL/min/kg. For the same compound, the Vd [10] was 2.5 L/kg, the half-life [11] was 300 min and the bioavailability [12] was 75%. For the same compound, the clearance [13] was 8 mL/min/kg, the Vd [14] was 11 L/kg and the bioavailability [15] was 92%. It also gave an IC50 (Dipeptidyl peptidase 1 [16]) of 15.8 nM, a pIC50 [17] of 7.8 and an IC50 (Procathepsin L) of over 20 µM. For the same compound, the IC50 (Cathepsin B) was over 20 µM, the IC50 (Cathepsin D) was over 20 µM and the IC50 (Cathepsin E) was over 20 µM. For the same compound, the IC50 (Pro-cathepsin H) was over 20 µM, the IC50 (Cathepsin G) was over 20 µM and the inhibition (Rattus norvegicus) was “Dose-dependent effect”. The microsomal CLint at 1 µM [18] was under 3 µL/min/mg, the Papp A→B at 2 h, 10 µM [19] was 4 ×10⁻⁶ cm/s and the Papp B→A at 2 h, 10 µM [20] was 27 ×10⁻⁶ cm/s. For the same compound, the half-life [21] was 420 min, the bioavailability [22] was 30% and the IC50 [23] was over 33 µM. The T1/2 (Dipeptidyl peptidase 1 [24]) was 3 min and the solubility kinetic at 2 h (physchem) was 180 µM (≈ 75.7 µg/mL).

— ChEMBL document CHEMBL3856275, “Discovery of Second Generation Reversible Covalent DPP1 Inhibitors Leading to an Oxazepane Amidoacetonitrile Based Clinical Candidate (AZD7986)” (J Med Chem, 2016)
